Results: ChEMBL document CHEMBL4118036, “α-Glucosidase Inhibitors from Salvia circinata” (J Nat Prod, 2017)
Activity calls are given as the source filed them. No cut-off for these calls is given here.

How the values were obtained:
[1] = Inhibition of rat intestinal alpha-glucosidase using p-nitrophenyl-alpha-D-glucopyranoside as substrate pretreated for 10 mins followed by substrate addition measured after 30 mins
In short: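 Rat intestinal acetone powder (40 mg/mL in 100 mM PBS, pH 7) as enzyme source. Test agents were dissolved in PBS or MeOH–PBS (1:1), then preincubated with the enzyme for 10 min at 37 °C. p-Nitrophenyl-α-D-glucopyranoside was added (20 mM stock in PBS) and incubated for 30 min at 37 °C. Absorbance read at 405 nm; IC50 derived per earlier reports.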

[2] = organism: Rattus norvegicus; experiment: Potency index, ratio of acarbose IC50 to test compound IC50 for rat intestinal alpha-glucosidase
[3] = system: Mus musculus; experiment: Antihyperglycemic activity in ICR mouse assessed as reduction in postprandial blood glucose levels at 5 mg/kg, ig pretreated for 30 mins followed by oral sucrose challenge measured at 30 mins interval for 120 mins by OSTT; format: functional, organism-based
[4] = system: Mus musculus; experiment: Antihyperglycemic activity in ig dosed ICR mouse assessed as reduction in postprandial blood glucose levels pretreated for 30 mins followed by oral sucrose challenge measured at 30 mins interval for 120 mins by OSTT; format: functional, organism-based
[5] = molecular target: T1, Alpha-glucosidase (Blautia obeum, UniProt A0A173Z7B1); experiment: Inhibition of recombinant Ruminococcus obeum ATCC 29174 alpha-glucosidase expressed in Escherichia coli BL21(DE3) using p-nitrophenyl-alpha-D-glucopyranoside as substrate pretreated for 10 mins followed by substrate addition measured after 3 hrs; set-up: species or system Blautia obeum ATCC 29174
T1 sequence (A0A173Z7B1 whole entry): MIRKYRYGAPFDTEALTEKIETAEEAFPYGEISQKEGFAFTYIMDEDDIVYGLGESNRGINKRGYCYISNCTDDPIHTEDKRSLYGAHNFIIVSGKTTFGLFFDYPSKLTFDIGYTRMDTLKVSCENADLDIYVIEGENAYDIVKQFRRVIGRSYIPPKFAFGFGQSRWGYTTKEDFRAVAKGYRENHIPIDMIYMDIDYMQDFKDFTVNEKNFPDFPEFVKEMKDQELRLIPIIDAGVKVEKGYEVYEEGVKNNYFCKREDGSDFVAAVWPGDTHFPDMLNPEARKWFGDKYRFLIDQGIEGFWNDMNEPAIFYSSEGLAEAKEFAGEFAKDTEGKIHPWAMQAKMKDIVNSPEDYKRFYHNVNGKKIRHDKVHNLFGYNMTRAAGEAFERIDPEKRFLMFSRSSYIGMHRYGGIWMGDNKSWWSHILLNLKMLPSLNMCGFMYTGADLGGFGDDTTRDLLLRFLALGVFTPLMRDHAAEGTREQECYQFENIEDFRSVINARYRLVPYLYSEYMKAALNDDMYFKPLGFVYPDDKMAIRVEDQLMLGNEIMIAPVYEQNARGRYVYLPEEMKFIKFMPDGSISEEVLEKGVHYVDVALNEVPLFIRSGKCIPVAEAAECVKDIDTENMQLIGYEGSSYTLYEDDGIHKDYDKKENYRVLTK
In short: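 Enzyme from E. coli BL21-DE3/pET12b grown in LB at 37 °C and induced with 0.5 mM IPTG for 8 h. Cells were sonicated in 50 mM bis-TRIS propane pH 8.0 and the lysate clarified. Enzyme (5.2 mg/mL) was preincubated with test agents for 10 min at 37 °C. pNP-α-glucoside was added (20 mM stock) and incubated for 3 h at 37 °C.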

| Structure (SMILES) | IC50 [1] | further results |
| --- | --- | --- |
| CO[C@@H]1C=C(CC[C@]2(C)[C@H](C)CC[C@@]34COC(=O)C3=C[C@@H](O[C@@H]3O[C@H](CO)[C@@H](O)[C@H](O)[C@H]3O)C[C@@H]42)C(=O)O1 | > 10000 µM |  |
| C[C@@H]1CC[C@@]23COC(=O)C2=C[C@@H](O[C@@H]2O[C@H](CO)[C@@H](O)[C@H](O)[C@H]2O)C[C@@H]3[C@]1(C)CCC1=CCOC1=O | > 10000 µM |  |
| COc1ccc(-c2cc(=O)c3c(O)c(O)c(OC)cc3o2)cc1OC | 1800 µM |  |
| COc1cc2oc(-c3ccc(O)c(O)c3)cc(=O)c2c(O)c1O | 810 µM | Activity [4]: Dose-dependent effect; IC50 [5]: 60 µM |
| C[C@@H]1CC[C@@]23COC(=O)C2=C[C@@H](O[C@@H]2O[C@H](CO)[C@@H](O)[C@H](O)[C@H]2O)C[C@@H]3[C@]1(C)CCc1ccoc1 | 500 µM | Activity [4]: Dose-dependent effect; IC50 [5]: 400 µM |
| COC1OC(=O)C=C1CC[C@]1(C)[C@H](C)CC[C@@]23COC(=O)C2=C[C@@H](O[C@@H]2O[C@H](CO)[C@@H](O)[C@H](O)[C@H]2O)C[C@@H]31 (stereo partly specified) | > 10000 µM |  |
| CC(=O)CC[C@]1(C)[C@H](C)CC[C@@]23COC(=O)C2=C[C@@H](O[C@@H]2O[C@H](CO)[C@@H](O)[C@H](O)[C@H]2O)C[C@@H]31 | > 10000 µM |  |

These reach a lower IC50 [1]. Values come first.

| IC50 [1] | Structure (SMILES) | further results |
| --- | --- | --- |
| 39 µM | COc1cc(-c2cc(=O)c3c(O)c(O)c(OC)cc3o2)ccc1Oc1ccc(-c2cc(=O)c3c(O)c(O)c(OC)cc3o2)cc1OC | Ratio IC50 [2]: 2.5 |
| 100 µM | C[C@H]1O[C@H](O[C@H]2[C@H](O)[C@@H](O)[C@@H](O[C@H]3[C@H](O)[C@@H](O)C(O)O[C@@H]3CO)O[C@@H]2CO)[C@H](O)[C@@H](O)[C@@H]1N[C@H]1C=C(CO)[C@@H](O)[C@H](O)[C@H]1O (stereo partly specified) [ACARBOSE] | Activity [3]: Active |
| 200 µM | O=c1cc(-c2ccc(O)cc2)oc2cc(O[C@@H]3O[C@H](CO)[C@@H](O)[C@H](O)[C@H]3O)cc(O)c12 [APIGETRIN] |  |
